Structures are written as SMILES. Entries after “also recorded” stand apart in the source; their conditions may differ. Residues, ends and D or L forms follow the SMILES beside them.

Experiment [1] has as its system intracavernous pressure in anesthetized rats. The experiment in a line: Monitoring of intracavernous pressure. The settings on record: for ICP effect compared with U-II and/or P5U (in words): comparison between the peptides; for effect on ICP / penile erection (in words): lowest dose. Format: in vivo, male Wistar rats. In a few lines: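 Male Wistar rats (200–250 g) under i.p. urethane (1 g kg−1); carotid catheter records systemic pressure; 26-gauge needle through right crus into the cavernosal space records ICP; injections via the other crus. Test compound given at 0.03, 0.1, 0.3 and 1 nmol in 50 μl saline, next dose ≥5 min after return to baseline; ACh 5 nmol ends each run. Read-outs are ΔICP (mmHg) and AUC (mmHg × s); mean ± s.e.m., 5–7 experiments; ANOVA with Bonferroni post-test.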

For a further experiment, the target named is T1, rat thoracic aorta (Rattus norvegicus, UniProt P49684).
T1 sequence (P49684 1-386): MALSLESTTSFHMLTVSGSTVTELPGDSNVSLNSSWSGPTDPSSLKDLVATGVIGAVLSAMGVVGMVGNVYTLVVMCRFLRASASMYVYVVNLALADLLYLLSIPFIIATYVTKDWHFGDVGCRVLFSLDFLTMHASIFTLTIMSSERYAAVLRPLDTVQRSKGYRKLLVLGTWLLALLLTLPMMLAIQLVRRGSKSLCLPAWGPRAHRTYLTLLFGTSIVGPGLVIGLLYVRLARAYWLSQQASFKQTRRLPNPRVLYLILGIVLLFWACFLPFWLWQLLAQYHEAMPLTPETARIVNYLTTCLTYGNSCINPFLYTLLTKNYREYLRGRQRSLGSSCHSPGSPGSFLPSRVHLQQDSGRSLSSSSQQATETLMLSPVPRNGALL
The conditions noted are these: comparison of U-II, P5U and UPG84. In a few lines:
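Thoracic aorta from male Wistar rats (200–250 g) killed under anaesthesia was cut helically into two parallel strips and the endothelium rubbed off. Strips were held in bicarbonate salt solution at 37°C gassed with 95% O2/5% CO2, 5 mN load, isotonic recording. After 60 min equilibration they were checked with noradrenaline 1 μmol l−1 and re-equilibrated 60 min. Cumulative concentration-response curves were fitted by sigmoidal regression; EC50 expressed as pD2 (−log EC50).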

Experiment [2] deals with intracavernous pressure in rats. The settings on record: intracavernous administration in rats; cited from earlier work.
Experiment [3] relates to human corpus cavernosum strips. The conditions noted are these: cited from earlier work.
In a further experiment the test system is vascular smooth muscle. The conditions noted are these: cited from earlier work.

In the case of `CC(C)[C@H](NC(=O)[C@@H]1CSSC(C)(C)[C@H](NC(=O)[C@@H](N)CC(=O)O)C(=O)N[C@@H](Cc2ccccc2)C(=O)N[C@@H](Cc2c[nH]c3ccccc23)C(=O)N[C@@H](CCCCN)C(=O)N[C@@H](Cc2ccc(O)cc2)C(=O)N1)C(=O)O` [P5U, H-Asp-c[Pen-Phe-Trp-Lys-Tyr-Cys]-Val-OH] (HELM PEPTIDE1{D.[Pen].F.W.K.Y.C.V}$PEPTIDE1,PEPTIDE1,2:R3-7:R3$$$V2.0), the “increase in ICP, area under the curve” value in experiment [1] (0.1 nmol intracavernous, 50 μl saline, urethane anesthesia, mean ± s.e.m., n = 7) stood at 73.95 ± 7.312 mmHg × s. In addition, the “ICP effect compared with U-II 0.3 nmol (in words)” value in experiment [1] (0.1 nmol intracavernous, compared with U-II at 0.3 nmol per rat) is given as “comparable to the effect elicited by U-II at a dose of 0.3 nmol; also recorded: not statistically different from the effect elicited by U-II at a dose of 0.3 nmol per rat”. Moreover, the “ICP effect compared with U-II and/or P5U (in words)” value in experiment [1] (0.03–1 nmol intracavernous) was “elicited a significant increase in ICP as compared to U-II”. In addition, the “delta of increase in ICP (in words)” value in experiment [1] (0.03–1 nmol intracavernous, delta in mmHg) is given as “displays the same profile of the area under the curve”. The “effect on ICP (in words)” value in experiment [1] (doses of 0.1, 0.3 and 1 nmol intracavernous) is on record as “significantly raises ICP”. In addition, the “effect on ICP / penile erection (in words)” value in experiment [1] (0.03 nmol intracavernous) was “did not affect the ICP”. The “agonist activity / potency (in words)” value at rat thoracic aorta is reported as “higher activity (pD2) when compared to the endogenous ligand U-II”.
On to `CC(C)[C@H](NC(=O)[C@@H]1CSSC[C@H](NC(=O)[C@H](CC(=O)O)NC(=O)[C@@H]2CCCN2C(=O)[C@@H](NC(=O)[C@@H](N)CCC(=O)O)[C@@H](C)O)C(=O)N[C@@H](Cc2ccccc2)C(=O)N[C@@H](Cc2c[nH]c3ccccc23)C(=O)N[C@@H](CCCCN)C(=O)N[C@@H](Cc2ccc(O)cc2)C(=O)N1)C(=O)O` [U-II, H-Glu-Thr-Pro-Asp-c[Cys-Phe-Trp-Lys-Tyr-Cys]-Val-OH], for which the “ICP increase (in words)” value in experiment [2] is given as “dose-dependent increase in intracavernous pressure (ICP)”. Besides, the “relaxation of human corpus cavernosum (in words)” value in experiment [3] was “relaxes human corpus cavernosum strips in endothelium-and NO-dependent manner”. Also, the “ICP effect (in words)” value in experiment [1] (0.1 nmol intracavernous) was “already detectable”. The “vasoconstrictor potency (in words)” value in the experiment with vascular smooth muscle is on record as “most potent vasoconstrictor compound identified”.
Consider `CC(C)[C@H](NC(=O)[C@@H]1CSSC(C)(C)[C@H](NC(=O)[C@@H](N)CC(=O)O)C(=O)N[C@@H](Cc2ccccc2)C(=O)N[C@H](Cc2c[nH]c3ccccc23)C(=O)N[C@@H](CCCN)C(=O)N[C@@H](Cc2ccc(N)cc2)C(=O)N1)C(=O)O` [UPG84, H-Asp-c[Pen-Phe-DTrp-Orn-(pNH2) Phe-Cys]-Val-OH] (HELM PEPTIDE1{D.[Pen].F.[dW].[Orn].[Nc1ccc(C[C@H](N[*:1])C(=O)[*:2])cc1].C.V}$PEPTIDE1,PEPTIDE1,2:R3-7:R3$$$V2.0), for which the “ICP effect compared with P5U 1 nmol (in words)” value in experiment [1] (0.03 nmol intracavernous, compared with P5U at 1 nmol) is “comparable to the penile erection induced by P5U at the dose of 1 nmol”. Besides, the “ICP effect compared with highest dose of U-II, 1 nmol (in words)” value in experiment [1] (0.03 nmol intracavernous, compared with U-II at 1 nmol) was “showed an effect similar to the highest dose of U-II (1 nmol); also recorded: comparable profile to that elicited by the highest dose of U-II (1 nmol); also recorded: comparable to the highest tested dose of U-II (1 nmol)”. The “ICP effect compared with U-II and/or P5U (in words)” value in experiment [1] (0.03–1 nmol intracavernous) is “caused a significant increase in ICP compared to the endogenous ligand, U-II, and to P5U; also recorded: even more effective than P5U”. The “effect on ICP / penile erection (in words)” value in experiment [1] (0.03 nmol intracavernous) was “induced a prominent penile erection in rat; also recorded: elicited a marked increase in ICP, expressed as area, compared with vehicle”. The “agonist activity / potency (in words)” value on rat thoracic aorta was “showed the highest activity compared with the endogenous ligand, U-II, or P5U; also recorded: more potent than U-II or P5U”.

The values above are taken from publication PMC4291883 (Asian Journal of Andrology, 2014).
